Screening results as filed in PubChem.
CHOP UPR activ = activators of apoptotic arm of unfolded protein response (CHOP); CHO-CHOP luciferase reporter, UPR activation, luminescence; percent of tunicamycin response over DMSO baseline; activation, % at 10 µM; AID 449763; actives 0.34% (n = 330,000);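 active = at 10 µM dose, activation of 40% or more, normalized to positive control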
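Assay system: CHO-CHOP cells, stable luciferase reporter of PERK-eIF2a-CHOP signalling / Buffer or medium: F12 plus 10% serum / Compound dosing: one dose, 10 µM in 0.5% DMSO / Times: 6 h compound treatment, 37 °C / Technique: luciferase luminescence / Read-out: % reporter activation, DMSO baseline versus tunicamycin full activation / Benchmarks: tunicamycin and DMSO controls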
V-ATPase pH = yeast V-ATPase proton transport regulation by pHLuorin. AID 504577. S. cerevisiae, pHLuorin cytosolic pH fluorescence. response, % at 10 µM. actives 0.37% (n = 350,000); in the data active = response mostly above about 7.3%, no sharp cut-off; inactive = mostly below about 5.4%; also: actives read high
CHOP inhibitor = blocks CHOP induction under ER stress. CHO-K1 CHOP-promoter luciferase, tunicamycin-induced, 15-18 h. inhibition, % at 10 µM. actives 3.8% (n = 220,000). AID 2732;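 active = compounds that reduced the stress-induced luciferase reporter signal by more than about 70% of percent inhibition, limit read from the data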
UPR XBP1 act = adaptive UPR (XBP1) activation; activation, % at 20 µM; actives 0.33% (n = 330,000); CHO-XBP1 luciferase reporter, IRE1-XBP1 UPR activation, luminescence; percent of tunicamycin response, DMSO as zero;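 active = versus positive control, 20 µM dose yields 30% or more activation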
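Signal: luciferase luminescence; Assay system: CHO-XBP1 luciferase reporter cells; Amount: one thousand reporter cells per well; Dosing: 20 µM single concentration, DMSO 1%; Benchmarks: high control tunicamycin 10 µg/mL final, low control DMSO vehicle only; Schedule: 6 h compound exposure at 37 °C, 5% CO2; Evaluation: percent activation relative to tunicamycin reference.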
Tb MetRS inh = Trypanosoma brucei MetRS inhibition; purified T. brucei MetRS, ATP depletion, Kinase-Glo luminescence; AID 624268; inhibition, % at 11.9 µM; actives 0.4% (n = 360,000);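 active = inhibition above a per-plate cutoff of the control wells' mean inhibition plus 3 SD, cut at about 5.5% in these data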
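System: purified T. brucei MetRS enzyme / Detection: Kinase-Glo luciferase luminescence reporting remaining unconsumed ATP / Medium: HEPES buffer with MgCl2, KCl, DTT, spermine, BSA, pyrophosphatase / Replication: singlicate, one well per compound / Evaluation: percent inhibition relative to median high and low control wells / Schedule: 2 h aminoacylation at 25 °C after 15 min preincubation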
CHOP UPR conf = confirmation of apoptotic unfolded protein response (CHOP) activators; shares compounds with CHOP UPR activ; CHO-CHOP cells, CHOP-luciferase reporter luminescence; percent of tunicamycin response, DMSO as zero; activation, % at 10 µM; actives 64% (n = 1,000); AID 463112; in the data active = activation above about 33%
UPR XBP1 confirm = confirmation of adaptive unfolded protein response (XBP1) activators. shares compounds with UPR XBP1 act. CHO-XBP1 IRE1-XBP1 luciferase reporter, luminescence. activation, % at 20 µM. actives 63% (n = 1,000);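 active = reporter signal at least 30% of the positive control's activation in two or more of four replicate wells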
A number is an active result; - = inactive; . = no result shown. Shown is part of a subset that was picked to be rich in hits.

SMILES | CHOP UPR activ | V-ATPase pH | CHOP inhibitor | UPR XBP1 act | Tb MetRS inh | CHOP UPR conf | others
CCc1nc(CN2CCN(c3cc(C(F)(F)F)ccn3)CC2)c(C)[nH]1 | - | - | - | - | - | .
CCN(CC)C(=O)c1cc([N+](=O)[O-])cc2c1-c1ccc([N+](=O)[O-])cc1C2=C(C#N)C#N | 169 | - | - | - | - | -
COc1ccc(/C=N/Nc2cc(C)nc(-n3nc(C)cc3C)n2)c(OC)c1 | 142 | - | - | - | - | 88
CCCCC1CCC(C(=O)N(CCCC)c2c(N)n(CCCC)c(=O)[nH]c2=O)CC1 (stereo not drawn) | 115 | - | . | - | - | 35
COc1cccc(CN2CCC(C(=O)NC(C)c3cccc4ccccc34)CC2)c1 (stereo not drawn) | . | . | . | . | - | .
COc1ccc(/C=C2\CN(Cc3ccccc3)C/C(=C\c3ccc(OC)c(O)c3)C2=O)cc1O | 51 | - | . | - | - | 43
CCOc1cc(/C=N/Nc2cc(C)nc(-n3nc(C)cc3C)n2)ccc1O | 86 | - | - | 48 | - | 63 | UPR XBP1 confirm=-
Cc1cccc(C)c1-c1ccc(CN2C(CC(C)C)C(=O)N(Cc3cn(CCO)nn3)CCS2(=O)=O)cc1 (stereo not drawn) | . | - | . | . | - | .
CC(C)(C)c1ccc(C(=O)NN=C2CCCC2)cc1 | - | - | . | - | - | .
COc1ccc(CCn2c(C)cc(C(=O)CCl)c2C)cc1OC | 79 | - | - | - | - | 122
CC(C)(C)S(=O)(=O)N1C[C@H]2CC/C=C\C/C=C\2[C@@H]1CCO | . | - | . | . | - | .
O=C(Nc1ccc(Cl)cc1)/C(=C/c1cccc(O)c1)c1nc2ccccc2s1 | 114 | - | 107 | - | - | 62
COc1ccc(CCNC(=O)CSc2nnc3c(n2)[nH]c2ccc(F)cc23)cc1OC | - | - | . | - | - | .
Cc1cc(C(=O)CCl)c(C)n1CCc1ccc(Cl)cc1 | 234 | - | - | - | - | 207
O=[N+]([O-])c1cc(O)c2ncccc2c1 | 109 | . | - | - | . | 88
CCC(=O)Nc1ccc(C(=O)Cn2ncc(Cl)c(Cl)c2=O)cc1 | 63 | 11 | - | - | - | 74
Cc1ccc(C2CC(c3ccccc3)=NN2c2ccc(S(N)(=O)=O)cc2)cc1 (stereo not drawn) | . | . | . | . | - | .
COc1ccc(S(=O)(=O)Nc2cccc(S(=O)(=O)N3CCCCCC3)c2)cc1 | . | - | - | . | - | .
COC(=O)C(C(=O)OC)N1C(=O)CCC1=O | - | - | - | - | - | .
COc1ccc(C)cc1NC(=O)Nc1cccc(C)c1 | - | - | - | - | - | .
O=S(=O)(CCSc1nc2ccccc2s1)c1nc2ccccc2s1 | 108 | - | - | - | - | 154
COc1cc2[nH]c3c(Cl)ncnc3c2cc1OC | - | - | - | - | - | .
Cc1ccc(-n2nc3cc(C)c(NC(=S)NC(=O)/C=C/c4ccco4)cc3n2)cc1 | 65 | - | - | 56 | - | 128 | UPR XBP1 confirm=114
O=S1(=O)Nc2c(ccc3cccnc23)-c2ccccc21 | 346 | - | . | - | - | 425
C[C@H](NC(=O)Nc1cccc(Br)c1)C(=O)O | - | - | - | - | - | .
SMILES | CHOP UPR activ | V-ATPase pH | CHOP inhibitor | UPR XBP1 act | Tb MetRS inh | CHOP UPR conf | others
COC(=O)CSc1cc(C)nc2ccc(OC)cc12 | - | - | - | - | - | .
N#Cc1ccc(N/N=C/c2cn(-c3ccccc3)nc2-c2ccccc2)c([N+](=O)[O-])c1 | 107 | - | 83 | 43 | - | 108 | UPR XBP1 confirm=122
COc1ccc(Cl)cc1N(C)C(=O)CCc1nc(-c2ccc(C)cc2)no1 | - | - | - | - | - | .
COc1ccc(Oc2nc(-c3ccccn3)nc3ccccc23)cc1 | 52 | - | - | - | - | -
COc1cc(/C=C/C(=O)c2ccc3c(c2)OCCO3)cc(Br)c1OCC(=O)N(C)C | 135 | - | . | - | - | 272
C/C(=N\OCc1ccc(C#N)cc1)c1ccc(S(=O)(=O)N(C)C)cc1 | 41 | - | . | - | - | -
CC(C)CNC(=O)c1coc(=O)c(Br)c1 | 175 | - | . | - | - | 70
O=C(CSc1ccccn1)Nc1nonc1[N+](=O)[O-] | 85 | - | . | - | - | 42
COC(=O)c1ccsc1NC(=O)CN1CCN(Cc2ccc3c(c2)OCO3)CC1 | - | - | - | - | - | .
COc1cccc(/C=N/Nc2nc(Nc3ccccc3)nc(-n3nc(C)cc3C)n2)c1O | 93 | - | 87 | - | - | 95
O=C(O)CCCCCC[C@H]1C(=O)NC(=O)N1CC[C@@H](O)C1CCCCC1 | . | . | - | . | . | .
